Measured values: ChEMBL document CHEMBL4138071, “Synthesis, antioxidant and antitumoral activities of 5'-arylchalcogeno-3-aminothymidine (ACAT) derivatives” (Medchemcomm, 2017)
Active and inactive are the calls of the source. The rule behind the calls is not given here.

What was measured:
[1] = Thiol peroxidase-like activity assessed as induction of hydrogen peroxide decomposition at 50 to 250 uM using benzenethiol incubated for 20 mins; format: functional
In short: (§1)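 This is a GPx-mimetic assay using benzenethiol (2.5 mM) instead of glutathione. The mix held ethanol, compound at final 0 - 450 μM or DMSO blank, and hydrogen peroxide (2.3 mM).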

[2] = tested on: 5637; test: Antiproliferative activity in human 5637 cells assessed as inhibition of cell growth incubated for 48 hrs by MTT assay; format: functional, cell-based; settings: Homo sapiens, 5637, 48 h
In short: (§2)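 Bladder carcinoma 5637 cells in log phase were grown in DMEM with 10% FBS at 37 °C, 5% CO2. They were seeded at 2 x 10^4 per well and treated 24 and 48 h, with DMSO up to 0.5% as vehicle. MTT was added for 3 h and A492 read. Inhibition = (1 − Abs treated/Abs control) x 100. Results are mean ± SEM.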

[3] = Antioxidant activity assessed as inhibition of Fe2+-induced phosphatidylcholine oxidation at 200 uM […] by TBARS assay; format: functional
[4] = Antioxidant activity assessed as DPPH radical scavenging activity at 1 mM incubated for 90 mins; format: functional
In short: (§3)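 Each compound mixed with 0.3 mM DPPH in ethanol. Most tests used 1 mM compound; the concentration curve covered final 0 - 1 mM. Absorbance at 518 nm was read every 30 min for 180 min. BHT served as positive control.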

[5] = Thiol peroxidase-like activity assessed as induction of hydrogen peroxide decomposition at 450 uM using benzenethiol incubated for 20 mins; format: functional; in short: as §1
[6] = Antioxidant activity assessed as inhibition of Fe2+-induced phosphatidylcholine oxidation incubated for 1 hr by TBARS assay; format: functional
[7] = Antioxidant activity assessed as DPPH radical scavenging activity at 0.25 mM measured at 22.5 +/- 0.87 mins; format: functional
In short: (§4)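 DPPH (0.3 mM) in ethanol was mixed with the test compound at final concentrations of 0–1 mM. Absorbance at 518 nm was read every 30 min for 180 min. BHT served as the positive control.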

[8] = Antioxidant activity assessed as DPPH radical scavenging activity at 0.5 mM measured at 21.33 +/- 0.6 mins; format: functional; in short: as §4
[9] = tested on: 5637; test: Antiproliferative activity in human 5637 cells assessed as inhibition of cell growth incubated for 24 hrs by MTT assay; format: functional, cell-based; settings: Homo sapiens, 5637, 24 h; in short: as §2
[10] = Toxicity in human leukocytes assessed as reduction in cell viability at 1 mM incubated for 3 hrs; format: cell-based; settings: 1000 µM
In short: (§5)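 Human leukocytes were isolated (2 x 10^6/mL) and incubated 3 h in Hank's buffer with 10% human plasma. Controls were DMSO 0.5% vehicle and 1 mM t-butyl hydroperoxide as positive control.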

[11] = tested on: 5637; test: Cell cycle arrest in human 5637 cells assessed as reduction in accumulation at G1 phase at 12.5 uM by propidium iodide staining based flow cytometry; format: functional
In short: (§6)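 5637 cells were seeded at 1x10^5 and synchronized 24 h in serum-free medium. They were then treated 24 h at 12,5 µM. DNA content was measured by propidium iodide staining with a kit and flow cytometry.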

[12] = tested on: Mus musculus; test: Toxicity in Swiss mouse assessed as effect on food intake level at 100 umol/kg, sc measured over 7 days; format: organism-based; settings: in vivo, 168 h
In short: (§7)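 Adult male Swiss mice were randomized into two groups, n = 4 each. They received a subcutaneous injection of 100 μmol/kg compound or DMSO vehicle (1 mL/kg).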

[13] = tested on: Mus musculus; test: Toxicity in Swiss mouse assessed as effect on body weight level at 100 umol/kg, sc measured over 7 days; format: organism-based; settings: in vivo, 168 h; in short: as §7
[14] = tested on: 5637; test: Antiproliferative activity in human 5637 cells assessed as inhibition of cell growth at 6.25 to 12.5 uM incubated for 48 hrs by MTT assay; format: functional; in short: as §2
[15] = tested on: Mus musculus; test: Hepatic toxicity in Swiss mouse assessed as effect on ALT level at 100 umol/kg, sc after 7 days; format: organism-based; settings: in vivo, 168 h; in short: as §7
[16] = Antioxidant activity assessed as DPPH radical scavenging activity at 0.1 mM measured at >180 mins; format: functional; in short: as §3
[17] = tested on: Mus musculus; test: Toxicity in Swiss mouse assessed as effect on spleen to body weight ratio level at 100 umol/kg, sc after 7 days; format: organism-based; settings: in vivo, 168 h; in short: as §7
[18] = Thiol peroxidase-like activity assessed as induction of hydrogen peroxide decomposition at 55 to 225 uM using benzenethiol in presence of thiophenol incubated for 20 mins; format: functional; in short: as §1
[19] = tested on: Mus musculus; test: Hepatic toxicity in Swiss mouse assessed as effect on AST level at 100 umol/kg, sc after 7 days; format: organism-based; settings: in vivo, 168 h; in short: as §7
[20] = tested on: Mus musculus; test: Toxicity in Swiss mouse assessed as effect on water intake level at 100 umol/kg, sc measured over 7 days; format: organism-based; settings: in vivo, 168 h; in short: as §7
[21] = tested on: Mus musculus; test: Renal toxicity in Swiss mouse assessed as effect on creatinine level at 100 umol/kg, sc after 7 days; format: organism-based; settings: in vivo, 168 h; in short: as §7
[22] = tested on: Mus musculus; test: Toxicity in Swiss mouse assessed as effect on liver to body weight ratio level at 100 umol/kg, sc after 7 days; format: organism-based; settings: in vivo, 168 h; in short: as §7
[23] = tested on: Mus musculus; test: Toxicity in Swiss mouse assessed as appearance of overt toxic signs at 100 umol/kg, sc measured over 7 days; format: organism-based; settings: in vivo, 168 h; in short: as §7
[24] = tested on: Mus musculus; test: Toxicity in Swiss mouse assessed as effect on kidney to body weight ratio level at 100 umol/kg, sc after 7 days; format: organism-based; settings: in vivo, 168 h; in short: as §7
[25] = tested on: Mus musculus; test: Toxicity in Swiss mouse assessed as effect on brain to body weight ratio level at 100 umol/kg, sc after 7 days; format: organism-based; settings: in vivo, 168 h; in short: as §7
[26] = tested on: Mus musculus; test: Renal toxicity in Swiss mouse assessed as effect on urea level at 100 umol/kg, sc after 7 days; format: organism-based; settings: in vivo, 168 h; in short: as §7
[27] = tested on: 5637; test: Cell cycle arrest in human 5637 cells assessed as increase in accumulation at S phase at 12.5 uM by propidium iodide staining based flow cytometry; format: functional; in short: as §6
[28] = Antioxidant activity assessed as DPPH radical scavenging activity at 1 mM measured at 38.7 +/- 8.9 mins; format: functional; in short: as §3
[29] = Toxicity in Swiss mouse assessed as mortality level at 100 umol/kg, sc measured over 7 days; format: organism-based; settings: in vivo, read-out: Activity; in short: as §7
[30] = tested on: 5637; test: Cell cycle arrest in human 5637 cells assessed as increase in accumulation at subG1 phase at 12.5 uM by propidium iodide staining based flow cytometry; format: functional; in short: as §6
[31] = Antioxidant activity assessed as DPPH radical scavenging activity at 0.25 mM measured at 104.7 +/- 10.0 mins; format: functional; in short: as §3
[32] = tested on: 5637; test: Antiproliferative activity in human 5637 cells assessed as inhibition of cell growth at 6.25 to 12.5 uM incubated for 24 hrs by MTT assay; format: functional; in short: as §2
[33] = Antioxidant activity assessed as DPPH radical scavenging activity at 0.5 mM measured at 77.3 +/- 10.3 mins; format: functional; in short: as §3
[34] = Toxicity in human leukocytes assessed as reduction in cell viability at 100 uM incubated for 3 hrs; format: cell-based; in short: as §5

Structure (SMILES): O=c1c2ccccc2[se]n1-c1ccccc1
- Activity [1]: Active

Structure (SMILES): Cc1cn([C@H]2C[C@H](N)[C@@H](C[Se]c3ccc(Cl)cc3)O2)c(=O)[nH]c1=O
- IC50 [2]: > 100 µM
- inhibition [3]: inactive
- inhibition [4]: inactive

Structure (SMILES): Cc1cn([C@H]2C[C@H](N)[C@@H](C[Se]c3ccccc3)O2)c(=O)[nH]c1=O
- IC50 [2]: > 100 µM
- inhibition [3]: inactive
- Activity [5]: Active
- inhibition [4]: inactive

Structure (SMILES): Cc1ccc([Se]C[C@H]2O[C@@H](n3cc(C)c(=O)[nH]c3=O)C[C@@H]2N)cc1
- IC50 [2]: > 100 µM
- inhibition [3]: inactive
- Activity [5]: Active
- inhibition [4]: inactive

Structure (SMILES): Cc1c(C)c2c(c(C)c1O)CC[C@@](C)(CCC[C@H](C)CCC[C@H](C)CCCC(C)C)O2 [ALPHA-TOCOPHEROL]
- IC50 [6]: 35.3 µM

Structure (SMILES): COc1ccc([Se]C[C@H]2O[C@@H](n3cc(C)c(=O)[nH]c3=O)C[C@@H]2N)cc1
- IC50 [2]: > 100 µM
- inhibition [3]: inactive
- Activity [5]: Active
- inhibition [4]: inactive

Structure (SMILES): Cc1cn([C@H]2C[C@H](N)[C@@H](CSc3ccc(Cl)cc3)O2)c(=O)[nH]c1=O
- IC50 [2]: > 100 µM
- inhibition [3]: inactive
- inhibition [4]: inactive

Structure (SMILES): Cc1cn([C@H]2C[C@H](N)[C@@H](CSc3ccccc3)O2)c(=O)[nH]c1=O
- IC50 [2]: > 100 µM
- inhibition [3]: inactive
- inhibition [4]: inactive

Structure (SMILES): Cc1cc(C(C)(C)C)c(O)c(C(C)(C)C)c1
- inhibition [7]: 50%
- inhibition [8]: 50%

Structure (SMILES): Cc1cn([C@H]2C[C@H](N=[N+]=[N-])[C@@H](CO)O2)c(=O)[nH]c1=O [ZIDOVUDINE]
- IC50 [9]: 129 µM

Structure (SMILES): COc1ccc(SC[C@H]2O[C@@H](n3cc(C)c(=O)[nH]c3=O)C[C@@H]2N)cc1
- IC50 [2]: > 100 µM
- inhibition [3]: inactive
- Activity [5]: Active
- inhibition [4]: inactive

Structure (SMILES): CC(C)(C)OO [TERT-BUTYL HYDROPEROXIDE]
- Activity [10]: 40%

Structure (SMILES): c1ccc([Se][Se]c2ccccc2)cc1
- Activity [1]: Active
- IC50 [6]: 233 µM

Structure (SMILES): Cc1ccc(SC[C@H]2O[C@@H](n3cc(C)c(=O)[nH]c3=O)C[C@@H]2N)cc1
- IC50 [2]: > 100 µM
- inhibition [3]: inactive
- inhibition [4]: inactive

Structure (SMILES): Cc1ccccc1[Se]C[C@H]1O[C@@H](n2cc(C)c(=O)[nH]c2=O)C[C@@H]1N
- IC50 [2]: > 100 µM
- inhibition [3]: inactive
- Activity [5]: Active
- inhibition [4]: inactive

Structure (SMILES): Cc1cn([C@H]2C[C@H](N)[C@@H](C[Te]c3ccccc3)O2)c(=O)[nH]c1=O
- Activity [11]: Active
- Activity [12]: Non-Toxic
- Activity [13]: Non-Toxic
- IC50 [2]: 7.94 µM
- growth inhibition (GI) [14]: >50%
- Activity [15]: Non-Toxic
- inhibition [16]: 50%
- Activity [17]: Non-Toxic
- inhibition [3]: Active
- Activity [5]: Active
- Activity [18]: Active
- Activity [19]: Non-Toxic
- Activity [20]: Non-Toxic
- Activity [21]: Non-Toxic
- Activity [22]: Non-Toxic
- Activity [23]: Non-Toxic
- Activity [24]: Non-Toxic
- Activity [25]: Non-Toxic
- inhibition [4]: Active
- Activity [26]: Non-Toxic
- Activity [27]: Active
- inhibition [28]: 50%
- mortality at 168 h [29]: 25%
- Activity [30]: inactive
- inhibition [31]: 50%
- growth inhibition (GI) [32]: >50%
- IC50 [9]: 6.61 µM
- inhibition [33]: 50%
- Activity [34]: Non-Toxic
- IC50 [6]: 4.67 µM
